Experimental data of several laboratories.
Compare with care: the assays were run in different laboratories.
Target: Tyrosine-protein kinase CSK (CSK, Homo sapiens, UniProt P41240)

N[C@H]1CCN(c2nccc(-c3cnn4ncccc34)n2)C1 has a remaining binding of 100% (binding; 1 µM).
For O=C1CCc2cc(Nc3cc(OC4CCOCC4)c([N+](=O)[O-])cc3Cl)ccc2N1, the remaining binding was 98% (cell-free assay, competition with immobilised ligand; 1 µM).
C[C@H]1CCN(c2nccc(-c3cnn4ncccc34)n2)C1 gave a remaining binding of 83% (binding; 1 µM).
Cc1ccc(-n2nc(C(C)(C)C)cc2NC(=O)Nc2ccc(-n3c(N)c(C(N)=O)c4nc5ccccc5nc43)cc2)cc1 has a remaining binding of 0.9% (cell-free assay, competition with immobilised ligand; 1 µM).
The remaining binding of COc1ccnn2ncc(-c3ccnc(N(C)C)n3)c12 is reported as 96% (binding; 1 µM).
The remaining binding of Nc1c(C(=O)NCc2ccc(C(=O)NCCCC3CCCCC3)cc2)cnn1-c1ccccc1 is reported as 100% (cell-free assay, competition with immobilised ligand; 0.1 µM).
For O=C(c1ccc(Nc2ncc(Cl)c(-c3cc4ccccc4s3)n2)cc1)N1CCC(N2CCCC2)CC1, the remaining binding was 87% (binding, competition with immobilised ligand; 1 µM).
CC1CCCN1c1nccc(-c2cnn3ncccc23)n1 (stereo not drawn) gave a remaining binding of 100% (binding; 1 µM).
With O=C(NCCCN1CCOCC1)c1ccc(Nc2nccc(-c3cc4ccccc4s3)n2)cc1 the remaining binding was 90% (binding, competition with immobilised ligand; 1 µM).
The remaining binding of Cc1cnn2ncc(-c3ccnc(N(C)C)n3)c2c1 is reported as 99% (binding; 1 µM).
With Cc1cnc(Nc2ccc(C(=O)N3CCC(N4CCCC4)CC3)cc2)nc1-c1cc2ccccc2s1 the remaining binding was 62% (binding, competition with immobilised ligand; 1 µM).
The remaining binding of COc1cnc(Nc2cccc(S(N)(=O)=O)c2)nc1N1CCN(c2ccccc2)C(=O)C1 is reported as 100% (binding, competition with immobilised ligand; 1 µM).
With CCc1ccccc1C(=O)Nc1n[nH]c2c(C)c(F)c(C3C(C#N)=C(C)N(C)C(C)=C3C#N)cc12 the remaining binding was 98% (cell-free assay, competition with immobilised ligand; 1 µM).
With CCN1CCN(Cc2ccc(C(=O)Nc3ccc(C)c(Oc4ccc5c(c4)CC(=O)N5)c3)cc2C(F)(F)F)CC1 the remaining binding was 100% (binding, competition with immobilised ligand; 1 µM).
With F[C@@H]1CCN(c2nccc(-c3cnn4ncccc34)n2)C1 the remaining binding was 100% (binding; 1 µM).
For CS(=O)(=O)c1cc(C2(NC(=O)c3cncc4c3cnn4-c3ccc(F)cc3)CC2)ccn1, the remaining binding was 95% (cell-free assay, competition with immobilised ligand; 1 µM).
For COc1ncc2cc3ccccc3nc2c1C#N, the remaining binding was 100% (cell-free assay, competition with immobilised ligand; 5 µM).
For COc1ccc2c(c1)O[C@@H](c1ccc(OC)c(OC)c1)C[C@H]2NC(=O)C1(c2ccc3c(c2)OC(F)(F)O3)CC1, the remaining binding was 87% (cell-free assay, competition with immobilised ligand; 1 µM).
The remaining binding of O=C(Nc1c[nH]nc1C(=O)NC1CCNCC1)c1cc(F)cc(F)c1 is reported as 100% (binding, competition with immobilised ligand; 1 µM).
O=C(NCCCC1CCCCC1)c1ccc(CNC(=O)c2cnn(-c3ccccc3)c2C(F)(F)F)cc1 has a remaining binding of 100% (cell-free assay, competition with immobilised ligand; 0.1 µM).
The remaining binding of Nc1ncc2c(n1)-c1c([nH]c3ccc(C#CC4CC4)cc13)CCCC2 is reported as 96% (binding, competition with immobilised ligand; 1 µM).
